Data published in ChEMBL document CHEMBL1121438, “Synthesis and antitumor activity of analogues of the antitumor antibiotic chartreusin” (J Med Chem, 1980).
One block for each compound: values may come before it.

Experiments:
L1210 [1] = assay: Evaluated for growth inhibition against cultured L1210 cells after 48 hour drug exposure in trial 1 at a dose of 1.44*10e-8; type: functional, Mus musculus
L1210 [2] = assay: Evaluated for growth inhibition against cultured L1210 cells after 48 hour drug exposure in trial 2 at a dose of 1.44*10e-8; type: functional, Mus musculus
L1210 [3] = assay: Evaluated for growth inhibition against cultured L1210 cells after 48 hour drug exposure in trial 2 at a dose of 1.44*10e-9; type: functional, Mus musculus
[4] = Partition coefficient (logP); type: physicochemical; details: octanol/water
L1210 [5] = assay: Evaluated for growth inhibition against cultured L1210 cells after 48 hour drug exposure in trial 1 at a dose of 1.44*10e-9; type: functional, Mus musculus
L1210 [6] = assay: Evaluated for growth inhibition against cultured L1210 cells after 48 hour drug exposure in trial 1 at a dose of 1.45*10e-8; type: functional, Mus musculus
L1210 [7] = assay: Evaluated for growth inhibition against cultured L1210 cells after 48 hour drug exposure in trial 1 at a dose of 1.45*10e-9; type: functional, Mus musculus
L1210 [8] = assay: Evaluated for growth inhibition against cultured L1210 cells after 48 hour drug exposure in trial 2 at a dose of 1.45*10e-8; type: functional, Mus musculus
L1210 [9] = assay: Evaluated for growth inhibition against cultured L1210 cells after 48 hour drug exposure in trial 2 at a dose of 1.45*10e-9; type: functional, Mus musculus
Mus musculus [10] = assay: Evaluated % increase in life span in vivo against P388 Murine leukemia cells in trial 2 at a dose of 200 mg/kg; type: functional
Procedure, shortened: (§1)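 Male CDF1 mice (17-22 g) inoculated ip with 10^6 P388 cells on day 0. Six animals per dose level. Activity is the median increase in life span over untreated controls (% ILS); body weight change of test vs control measured on days 1 and 5.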

Mus musculus [11] = assay: Evaluated % increase in life span in vivo against P388 Murine leukemia cells in trial 2 at a dose of 25 mg/kg; type: functional; procedure, shortened: as §1
Mus musculus [12] = assay: Evaluated % increase in life span in vivo against P388 Murine leukemia cells in trial 2 at a dose of 50 mg/kg; type: functional; procedure, shortened: as §1
Mus musculus [13] = assay: Evaluated % increase in life span in vivo against P388 Murine leukemia cells in trial 1 at a dose of 100 mg/kg; type: functional; procedure, shortened: as §1
Mus musculus [14] = assay: Evaluated % increase in life span in vivo against P388 Murine leukemia cells in trial 1 at a dose of 12.5 mg/kg; type: functional; procedure, shortened: as §1
Mus musculus [15] = assay: Evaluated % increase in life span in vivo against P388 Murine leukemia cells in trial 1 at a dose of 200 mg/kg; type: functional; procedure, shortened: as §1
Mus musculus [16] = assay: Evaluated % increase in life span in vivo against P388 Murine leukemia cells in trial 1 at a dose of 25 mg/kg; type: functional; procedure, shortened: as §1
Mus musculus [17] = assay: Evaluated % increase in life span in vivo against P388 Murine leukemia cells in trial 1 at a dose of 50 mg/kg; type: functional; procedure, shortened: as §1
Mus musculus [18] = assay: Evaluated % increase in life span in vivo against P388 Murine leukemia cells in trial 2 at a dose of 100 mg/kg; type: functional; procedure, shortened: as §1
Mus musculus [19] = assay: Evaluated % increase in life span in vivo against P388 Murine leukemia cells in trial 2 at a dose of 12.5 mg/kg; type: functional; procedure, shortened: as §1
[20] = Partition coefficient (logP) (HPLC); type: physicochemical; details: octanol/water
Procedure, shortened: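 Relative log P by the reversed-phase LC method of McCall: octadecylsilyl column eluted with acetonitrile–water (1:1). The system was calibrated with a reference compound of known octanol/water log P, and log P values were derived from elution times.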

[21] = Partition coefficient determined using pi values; type: physicochemical; details: octanol/water
Procedure, shortened: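 Calculated log P: the aglycon value was summed with the π value of the glycosyl substituent, using literature −2.84 for O-β-glucosyl and −3.24 for maltosyl.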

L1210 [22] = assay: Evaluated for growth inhibition against cultured L1210 cells after 48 hour drug exposure in trial 1 at a dose of 1.65*10e-8; type: functional, Mus musculus
L1210 [23] = assay: Evaluated for growth inhibition against cultured L1210 cells after 48 hour drug exposure in trial 1 at a dose of 1.65*10e-9; type: functional, Mus musculus
L1210 [24] = assay: Evaluated for growth inhibition against cultured L1210 cells after 48 hour drug exposure in trial 2 at a dose of 1.65*10e-8; type: functional, Mus musculus
L1210 [25] = assay: Evaluated for growth inhibition against cultured L1210 cells after 48 hour drug exposure in trial 2 at a dose of 1.65*10e-9; type: functional, Mus musculus

logP [4]: 2.07
SMILES: Cc1ccc2oc(=O)c3c(O)c4cccc(O[C@H]5O[C@H](C)[C@H](O)[C@H](O)[C@H]5O)c4c4oc(=O)c1c2c34
Inhibition (L1210 [1]): 100%
Inhibition (L1210 [2]): 100%
Inhibition (L1210 [3]): 65%
Inhibition (L1210 [5]): 71%

SMILES: CO[C@H]1[C@@H](O)[C@@H](C)O[C@H](O[C@H]2[C@@H](Oc3cccc4c(O)c5c(=O)oc6ccc(C)c7c(=O)oc(c34)c5c67)O[C@H](C)[C@H](O)[C@@H]2O)[C@@H]1O
Inhibition (L1210 [6]): 100%
Inhibition (L1210 [7]): 21%
Inhibition (L1210 [8]): 100%
Inhibition (L1210 [9]): 32%
ILS at 200 mg/kg (Mus musculus [10]): 58%
ILS at 25 mg/kg (Mus musculus [11]): 56%
ILS at 50 mg/kg (Mus musculus [12]): 54%
ILS at 100 mg/kg (Mus musculus [13]): 93%
ILS at 12.5 mg/kg (Mus musculus [14]): 46%
ILS at 200 mg/kg (Mus musculus [15]): 43%
ILS at 25 mg/kg (Mus musculus [16]): 47%
ILS at 50 mg/kg (Mus musculus [17]): 60%
ILS at 100 mg/kg (Mus musculus [18]): 45%
ILS at 12.5 mg/kg (Mus musculus [19]): 17%
logP [4]: 1.8

logP [20]: 1.82
logP [21]: 1.35
SMILES: Cc1ccc2oc(=O)c3c(O)c4cccc(O[C@H]5O[C@H](CO)[C@@H](O)[C@H](O)[C@H]5O)c4c4oc(=O)c1c2c34
Inhibition (L1210 [6]): 100%
Inhibition (L1210 [7]): 59%
Inhibition (L1210 [8]): 97%
Inhibition (L1210 [9]): 47%

logP [4]: 4.19
SMILES: Cc1ccc2oc(=O)c3c(O)c4cccc(O)c4c4oc(=O)c1c2c34
Inhibition (L1210 [22]): 57%
Inhibition (L1210 [23]): 0%
Inhibition (L1210 [24]): 58%
Inhibition (L1210 [25]): 7%
